From PubChem BioAssay
Scp1 inh: inhibitors of human Scp-1 phosphatase. hit rate 0.88% among 340,000. Q9GZU7. Recombinant Scp1, phosphopeptide, malachite green phosphate absorbance. inhibition, % at 20 µM;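 active = inhibition above about 50% at 20 µM, limit read from the data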;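 also: plate controls were DMSO wells with enzyme for no effect and wells lacking enzyme for full effect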
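Assay system: SCP-1 catalytic fragment, aa 76-261 | Buffer or medium: Tris acetate buffer pH 5.5 with MgCl2 and Tween-20 | Compound: One concentration, 20 µM, with 1.0% DMSO | Also added: Phospho 17-mer peptide substrate | Signal: Absorbance at 630 nm | Incubation: 45 min enzyme reaction at room temperature | Measure: % inhibition of SCP-1 phosphate liberation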
NadD inh: blocks S. aureus nicotinate mononucleotide adenylyltransferase. purified NadD enzyme, colorimetric absorbance read-out. inhibition, % at 20 µM. hit rate 0.78% among 360,000; in the data active = inhibition above about 26%
rCAG RNA binder: binds r(CAG) RNA repeats. r(CAG) RNA repeat, TO-PRO-1 dye displacement fluorescence. inhibition, % at 3 µM. AID 651821. hit rate 1.3% among 370,000;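 active = inhibition above the plate cutoff, the mean of all test compounds on that plate plus 3 SD, cut at about 35% in these data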;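 also: 0% = DMSO alone and 100% = 100 µM mitoxantrone as full dye displacement; higher means more dye released from RNA so lower well fluorescence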
STEP block: blocks human striatal-enriched tyrosine phosphatase. hit rate 0.25% among 360,000. inhibition, % at 20 µM. recombinant STEP, OMFP fluorogenic substrate, fluorescence;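 active = inhibition at 20 µM, scaled per plate between control wells, above about 37%, limit read from the data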;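 also: 0% = DMSO with enzyme and substrate and 100% = substrate only without enzyme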
Target sequence (P54829 whole entry, looked up): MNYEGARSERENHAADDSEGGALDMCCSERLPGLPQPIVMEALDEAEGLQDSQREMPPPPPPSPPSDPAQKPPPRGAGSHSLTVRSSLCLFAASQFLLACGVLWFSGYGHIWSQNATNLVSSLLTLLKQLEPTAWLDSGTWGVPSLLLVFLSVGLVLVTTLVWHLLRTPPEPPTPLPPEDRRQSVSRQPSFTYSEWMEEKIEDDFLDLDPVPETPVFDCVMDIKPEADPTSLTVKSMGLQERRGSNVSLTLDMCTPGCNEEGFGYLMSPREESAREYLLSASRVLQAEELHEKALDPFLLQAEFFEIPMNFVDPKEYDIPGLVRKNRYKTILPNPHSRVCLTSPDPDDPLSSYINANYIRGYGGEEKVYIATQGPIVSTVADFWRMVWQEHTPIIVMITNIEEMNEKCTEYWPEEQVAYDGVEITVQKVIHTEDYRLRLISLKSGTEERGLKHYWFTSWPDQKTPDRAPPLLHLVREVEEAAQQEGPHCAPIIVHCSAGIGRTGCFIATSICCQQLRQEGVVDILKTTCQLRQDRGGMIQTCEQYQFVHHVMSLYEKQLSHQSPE
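Assay system: isolated STEP enzyme. Buffer or medium: pH 6.0 Bis-Tris with DTT and Tween 20. Also added: fluorogenic phosphatase substrate OMFP at 25 µM final. Dosing: 20 µM, 1% DMSO. Timing: 20 min reaction, room temperature, in the dark. Measured by: fluorescence intensity, excitation 480 nm, emission 540 nm. Evaluation: normalized % inhibition.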
LMPTP block: blocks human LMPTP phosphatase; recombinant LMPTP-A, OMFP fluorogenic substrate, fluorescence intensity; inhibition, % at 20 µM; hit rate 0.22% among 360,000; AID 651560;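 active = compounds that cut the enzyme signal by at least half of the control window in the single-dose screen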;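 also: plate controls were DMSO wells with enzyme plus substrate for no effect and substrate without enzyme for full effect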
Target sequence (P24666 whole entry, looked up): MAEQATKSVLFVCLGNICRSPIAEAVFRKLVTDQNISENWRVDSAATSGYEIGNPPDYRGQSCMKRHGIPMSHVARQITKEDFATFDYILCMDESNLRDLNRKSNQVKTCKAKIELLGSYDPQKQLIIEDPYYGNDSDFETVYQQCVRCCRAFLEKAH
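Assay system: LMPTP-A enzyme. Input: 0.625 nM LMPTP-A final. Probe or stimulus: 400 µM OMFP. Compound dosing: single 20 µM dose. Schedule: 50 min dark incubation at room temperature. Detection: fluorescence intensity of OMFP turnover product. Read-out: percent inhibition versus substrate-only and uninhibited controls. Benchmarks: no-enzyme low control, uninhibited high control.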
NadD conf: NadD (S. aureus) inhibition, single concentration confirmation. shares compounds with NadD inh. purified S. aureus NadD, colorimetric enzyme assay. inhibition, % at 20 µM. hit rate 13% among 2,000. AID 624309; in the data active = inhibition mostly above about 42%, no sharp cut-off; inactive = mostly below about 42%
The depositor's hits bear a star; . = no result shown. Compounds with a hit are over-represented: about 2.6% of the library has one in this group of screens.

SMILES	Scp1 inh	NadD inh	rCAG RNA binder	STEP block	LMPTP block	NadD conf
O=C(COc1coc(CN2CCN(c3ccc(F)cc3)CC2)cc1=O)Nc1ccccc1	1.4	-1.7	1.6	-1.2	0.7	.
COc1cc2oc(=O)cc(CN3CCN(c4ccccc4F)CC3)c2cc1Cl	.	38.9*	12.2	-4.0	1.9	21.5
Cc1cc(C(=O)N/N=C/c2cc(Br)ccc2OC(=O)c2ccccc2Cl)n[nH]1	-7.1	35.3*	10.2	5.2	6.3	-3.7
Cc1ccc(-n2nc3c(c2NC(=O)/C=C\c2ccc4c(c2)OCO4)CSC3)cc1	-12.9	41.5*	24.2	1.8	2.7	61.9*
O=C(Nc1ccc2c(c1)OCO2)C1Cc2ccccc2CN1S(=O)(=O)c1cccs1 (centres undefined)	-12.1	31.0*	8.0	1.2	5.5	-1.5
CCOC(=O)N1CCN(c2c(NCCN3CCCCC3CC)c(=O)c2=O)CC1 (centres undefined)	-6.0	-5.5	1.1	-2.5	-1.0	.
Cc1nn(-c2ccccc2)c2c1C(c1ccc(O)c(O)c1)N1C(=N2)C(Nc2ccccc2)=Nc2ccccc21 (centres undefined)	0.6	18.4	18.2	1.5	-0.7	.
COc1ccccc1C(=O)NCCC(=O)N1CC=C(c2ccccc2)CC1	-0.1	42.0*	-4.1	-2.8	-5.5	8.1
O=C(Nc1ccncc1)c1cc(-c2ccccn2)nc2ccccc12	-5.2	4.9	1.4	-3.9	0.0	.
COc1ccc(CN(CCN2CCOCC2)C(=O)c2cccc(F)c2)cc1OC	.	.	1.1	.	.	.
Oc1ccc(Nc2nc(-c3cccs3)cs2)cc1	2.4	33.3*	26.9	-1.4	-0.6	61.7*
O=C(CSc1nnc(-c2cccnc2)n1C1CCCCC1)NC1CCCCCC1	.	.	0.5	.	.	.
Cc1onc(-c2c(Cl)cccc2Cl)c1C(=O)NC(=S)Nc1sc2c(c1C(N)=O)CCC(C)C2 (centres undefined)	0.3	31.2*	4.7	-2.4	-0.5	3.0
C[C@H](CO)N1C[C@H](C)[C@@H](CN(C)Cc2ccncc2)Oc2c(NC(=O)c3ccncc3)cccc2C1=O	-7.7	-0.2	-8.0	-1.3	-2.2	.
Cc1sc2ncnc(N3CCC(C(=O)Nc4sc5c(c4C(N)=O)CCC(C)C5)CC3)c2c1C (centres undefined)	5.8	30.5*	5.3	1.4	3.3	10.7
COC(=O)c1ccc(C23CC4(C2)[C@H](CN(CC2CCCCC2)[C@@H]4c2ccccc2)C3c2ccc(Cl)nc2)cc1 (some centres undefined)	4.0	35.0*	12.9	-1.0	1.3	9.4
CCCC[C@@H]1C(=O)N2N=Cc3cc(C)c(C)cc3[C@H]2N2N=Cc3cc(C)c(C)cc3[C@@H]12	.	.	8.9	.	.	.
C[C@@H]1CN([C@@H](C)CO)C(=O)Cc2cc(NC(=O)Nc3cccc4ccccc34)ccc2O[C@@H]1CN(C)Cc1ccc(C(F)(F)F)cc1	4.0	31.3*	10.1	-0.4	2.5	9.3
O=C(Nc1nc(-c2ccccc2)cs1)c1ccc2c(c1)S(=O)(=O)c1ccccc1C2=O	1.2	35.3*	4.1	3.6	1.5	5.1
Cc1nn(-c2ccccc2)c2sc(C(=O)NCc3ccc4c(c3)OCO4)cc12	.	.	9.4	.	.	.
COc1ccc(N/C(=N/c2nc(C)cc(C)n2)NC(=O)Nc2ccc(Cl)c(Cl)c2)c(OC)c1	9.0	33.2*	5.5	-1.3	1.7	0.6
Cc1ccc(-n2nc3c(c2NC(=O)/C=C\c2ccc4c(c2)OCO4)CSC3)c(C)c1	-9.8	30.6*	15.3	0.9	2.1	56.7*
Cc1cccc(OCC(=O)Nc2cccc(C(=O)NCC(C)C)c2)c1	-7.8	2.9	-6.0	-0.3	0.9	.
CCOC(=O)[C@]12CCCCC/C=C\1N(Cc1ccc(OC)cc1)C(=O)[C@H]2CC(=O)NCc1cccc2ccccc12	.	.	9.1	.	.	.
O=C(NCCN1C(=O)S/C(=C\c2ccc(Cl)c(Cl)c2)C1=O)c1ccc2c(c1)C(=O)N(Cc1ccncc1)C2=O	0.1	27.7*	5.1	2.9	7.9	-3.6
SMILES	Scp1 inh	NadD inh	rCAG RNA binder	STEP block	LMPTP block	NadD conf
Cc1sc2ncnc(N3CCC(C(=O)Nc4nnc(SCc5ccccc5F)s4)CC3)c2c1C	9.1	46.7*	1.7	0.9	1.7	3.8
CCOc1ccc2oc(C(=O)OCC(=O)N(CC(C)C)c3c(N)n(Cc4ccccc4)c(=O)[nH]c3=O)c(C)c2c1	-6.1	40.2*	16.1	-14.5	-17.8	33.9
COC(=O)[C@]12C[C@H](CC(=O)N3CCC(c4ccccc4)CC3)C(=O)N(Cc3ccc(Cl)cc3Cl)C1=C[C@H](C1CCCC1)O[C@@H]2C	.	.	8.6	.	.	.
COc1cc2cnc(-c3ccccc3)c(-c3ccc(C#N)cc3)c2cc1OC	24.9	-1.5	-2.4	1.0	-0.3	.
CC(C)C[C@@H](CN1CCCC1CN1C(=S)NC[C@@H]1Cc1ccccc1)N1C[C@H](Cc2ccc(O)cc2)N(CCc2ccccc2)C1=S (some centres undefined)	.	45.2*	17.4	.	4.0	12.5
Cc1cc(C)c2nc(SCC(=O)Nc3ccc(S(=O)(=O)N4CCCC4)cc3)c(C)cc2c1	9.0	35.9*	9.8	0.2	1.3	8.7
COc1ccc(Cl)cc1N(CC(=O)N/N=C/c1ccc(OC(C)C)cc1)S(=O)(=O)c1ccc(C)c([N+](=O)[O-])c1	-1.7	31.2*	17.5	5.5	2.2	15.3
O=C(c1ccoc1)N1CCN(c2cc(-c3cccc(F)c3)nc3cc(-c4cccc(Cl)c4)nn23)CC1	.	45.3*	6.3	-0.2	2.5	6.1
COc1cc(NC(=O)COc2ccc(Cl)cc2)ccc1-c1cc2ccccc2oc1=O	-10.1	38.1*	15.4	0.9	3.6	5.2
CC1CCc2c(sc(NC(=O)COC(=O)C3CCCO3)c2C#N)C1 (centres undefined)	-0.7	-3.8	0.3	-2.8	1.0	.
COc1cc2c(cc1OC)[C@@H](NC(=O)c1ccncc1)[C@H](C)[C@H]2c1ccccc1	.	.	3.4	.	.	.
Cc1c(OCc2nn[nH]n2)ccc2c3c(c(=O)oc12)CCCC3	-15.4	1.8	18.1	-2.8	-1.4	.
O=C(NC1CCCCC1)c1cc(S(=O)(=O)N2CCN(c3ccccc3)CC2)ccc1Cl	-6.8	-0.6	3.8	-0.7	-0.8	.
CC(C)C[C@@H](CN1CCC[C@@H]1CN1C(=S)NC[C@@H]1Cc1ccccc1)N1C[C@H](Cc2ccc(O)cc2)N(CCc2ccccc2)C1=S	.	19.3	8.6	2.1	1.4	.
Cc1ccc(C(C)(C)C)cc1S(=O)(=O)N1CCC(C(=O)N2CCN(c3ccc(O)cc3)CC2)CC1	8.7	67.0*	10.8	6.7	4.2	17.1
Cc1sc2ncnc(N3CCC(C(=O)Nc4ccc(Cl)c(Cl)c4)CC3)c2c1C	7.1	41.6*	4.8	-2.4	-4.0	8.9
CC(C)NC(=O)CCn1nnc(-c2cccs2)n1	.	.	0.7	.	.	.
Cc1cc(C)cc(NC(=O)OC2CC3CC2[C@H]2CCCCN2[C@H]3Cc2ccccc2)c1 (some centres undefined)	.	.	5.6	.	.	.
